# Experimental data pooled from the literature.
# Lines come from different studies, so protocols differ.
# Effect on: cell growth or viability
SMILES,cell line,method,time,IC50
CC(=O)O[C@@]12CO[C@@H]1C[C@H](O)[C@@]1(C)C(=O)[C@H](O)C3=C(C)[C@@H](OC(=O)[C@H](O)[C@@H](NC(=O)OC(C)(C)C)c4ccccc4)C[C@@](O)([C@@H](OC(=O)c4ccccc4)[C@H]21)C3(C)C,4T1,CCK-8,72 h,0.118 µM
S=C(NN=Cc1ccc(Cl)s1)Nc1ccccc1,CRFK,,,10.1 µM
CC(C)c1cc(-c2n[nH]c(=O)n2-c2ccc3c(ccn3C)c2)c(O)cc1O,MDA-MB-415,imaging,24 h,0.024 µM
NCCc1ccc(O)c(O)c1,CAL-27,,72 h,> 20 µM
c1ccc(-c2cnc3c(n2)CCCC3)cc1,MCF-10A,,48 h,> 50 µM
COc1cc(C2Oc3cc([C@H]4Oc5cc(O)cc(O)c5C(=O)[C@@H]4O)ccc3OC2CO)ccc1O (some centres unmarked),SNU-423,CCK-8,72 h,18.8 µM
CCCCOc1cccc(-c2cnc3c(n2)CCCC3)c1,MCF-10A,,48 h,> 50 µM
C=CC1=C(C(=O)O)N2C(=O)[C@@H](NC(=O)/C(=N\OCC(=O)O)c3csc(N)n3)[C@H]2SC1,VCaP,CCK-8,72 h,> 30 µM
COc1nc(SC)nc(OC)c1C(=O)/C=C/[c-]1cccc1.[Fe+2].c1cc[cH-]c1,4T1,MTT,72 h,214 µM
C[C@H]1[C@@H](O)O[C@@H]2O[C@@]3(C)CC[C@H]4[C@H](C)CC[C@@H]1[C@@]24OO3,MCF-10A,CCK-8,48 h,44.4 µM
CC(C)C[C@H](NC(=O)[C@H](Cc1ccccc1)NC(=O)c1cnccn1)B(O)O,P31-FUJ,ATP luminescence,,0.0051 µM
CC(=O)CC(c1ccccc1)c1c(O)c2ccccc2oc1=O (centres unmarked),CAL-27,,72 h,> 20 µM
CC(C)c1cccc(C(C)C)c1-n1c(Cl)c(Cl)n(-c2c(C(C)C)cccc2C(C)C)c1=[Se],HCT-15,MTT,72 h,14.2 µM
CCCCCc1ccc(-c2cnc3c(n2)CCCC3)cc1,MCF-10A,,48 h,> 50 µM
O=C(Nc1nnnn1C1CCCCC1)c1ccc2ccccc2c1,MCF-10A,,48 h,81 µM
CC(C)Oc1cccc(-c2cnc3c(n2)CCCC3)c1,MCF-10A,,48 h,25 to 50 µM
Clc1ccc2c(c1)N=C(N1CCNCC1)c1ccccc1N2,CAL-27,,72 h,> 20 µM
O=C(c1cc(Cl)c(Cl)[nH]1)c1c(O)ccc(Cc2cc(C(c3csc(-c4ccccc4O)n3)c3ccc(O)c(C(=O)c4cc(Cl)c(Cl)[nH]4)c3O)c(O)c(C(=O)c3cc(Cl)c(Cl)[nH]3)c2O)c1O (centres unmarked),MDCK,MTT,72 h,28 µg/mL
CCCCc1ccc2[nH]c(NC(=O)OC)nc2c1,GTL 16,CCK-8,72 h,0.284 µM
COc1cc(Nc2nccc(-c3cnn4nc(OC)ccc34)n2)cc(C(F)(F)F)c1,SCLC-21H,ATP luminescence,,0.36 µM
CC(C)C(=O)SCCCCCCC(=O)Nc1nc(-c2ccccc2)cs1,CAL-27,,72 h,1.15 µM
Cc1cc(NC(=O)c2cccc3cc(-c4cccc5[nH]nc(N)c45)ccc23)ccc1F,GL261,CCK-8,72 h,> 20 µM
COc1cccc2c1C(=O)c1c(O)c3c(c(O)c1C2=O)C[C@@](O)(C(=O)CO)C[C@@H]3O[C@H]1C[C@H](N)[C@H](O)[C@H](C)O1,MCF-10A,,48 h,2.17 µM
O=C(c1cc(Cl)c(Cl)[nH]1)c1c(O)ccc(C(c2csc(-c3ccccc3O)n2)c2ccc(O)c(C(=O)c3cc(Cl)c(Cl)[nH]3)c2O)c1O,MDCK,MTT,72 h,67 µg/mL
COc1ccc(-c2cnc3c(n2)CCCC3)nc1,MCF-10A,,48 h,> 50 µM
C=C1CC[C@@H]2[C@](C)(CO)[C@H](O)CC[C@@]2(C)[C@@H]1C/C=C1/C(=O)OC[C@H]1O,VCaP,CCK-8,72 h,20.4 µM
CC(C)c1ccccc1S(=O)(=O)c1cc(N)c2ncccc2c1[N+](=O)[O-],CAL-27,,72 h,> 20 µM
O=C1CCCCC1C1C2C=CC=CC1C(C1CC1)=C2 (centres unmarked),K562,flow cytometry,,0.017 µM
Nc1nc(Nc2ccccc2)nc2c1ncn2[C@@H]1O[C@H](CO)[C@@H](O)[C@H]1O,CAL-27,,72 h,> 20 µM
O=C(NC(=S)NCCCNC(=S)NC(=O)c1ccc2ccccc2c1)c1ccc2ccccc2c1,MCF-10A,,48 h,90.2 µM
CCN(CC)CCNC(=O)COc1ccc(OC)cc1,CAL-27,,72 h,> 20 µM
CCOc1ccc(-c2cnc3c(n2)CCCC3)cc1,MCF-10A,,48 h,> 50 µM
